Data from publication PMC6899483 (ChemMedChem, 2019).
Several values for one entry are separate records, joined by “and”; a condition that tells them apart may be missing. Identical values can stand only once.

Key:
[1] = tested on: Pf (3D7); assay: Plasmodium falciparum screening; assay type: cell-based
Outline: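 Asexual intraerythrocytic P. falciparum 3D7 grown in expired human transfusion red cells. EC50 is reported with its 95% confidence interval, and n is the number of screening replicates.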

[2] = tested on: HepG2; assay: mammalian cell growth inhibition assay; assay type: cell-based; details: Homo sapiens, HepG2, read-out: EC50 HepG2, mammalian cell counter-screen
Outline: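 HepG2 counter-screen values are EC50s, each with its number of screening replicates (n) and a 95% confidence interval.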

[3] = mouse microsomal clearance; assay type: in vitro ADME; details: mouse liver microsomes
Outline: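 Intrinsic clearance is measured in mouse liver microsomes and expressed as mL min−1 (g liver)−1.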

In the case of `Cc1ccc(NC(C)(C)C(=O)Nc2ccc(F)c(Cl)c2)cc1S(=O)(=O)N1CCOCC1` [Compound 28, N-(3-chloro-4-fluorophenyl)-2-methyl-2-{[4-methyl-3-(morpholinosulfonyl)phenyl]amino}propanamide], the “improvement in antimalarial potency relative to compound 1” value ([1]; Pf (3D7)) is reported as ~20 fold and > 10 fold, the EC50 ([1]; Plasmodium falciparum, 3D7, read-out: EC50 Pf (3D7)) is reported as 7 nM and the EC50 [2] is reported as greater than 25000 nM. For the same molecule, the “Mouse microsomal CLint” value [3] was > 50 mL min^−1 (g liver)^−1.
